Compound activity deposited in PubChem BioAssay by Johns Hopkins Ion Channel Center.
In the library only some 3.8% were active in any assay of this set; here they are far more common.
KCNQ1 block = inhibitors of human KCNQ1 channel, primary screen, cell-based, thallium flux, high-throughput; Potassium voltage-gated channel subfamily KQT member 1 (Homo sapiens), P51787; CHO-K1 KCNQ1, FluxOR thallium flux fluorescence; active compounds read high; B-score at 10 µM; actives 1.3% (n = 310,000); AID 2642, 2010;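 active means compounds whose thallium flux B-score, printed positive for inhibition, exceeds three library SD while starting fluorescence stays within three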;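 further: channel opened by potassium depolarization with thallium stimulus after 20 min compound exposure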
hERG protect = hERG rescue from dofetilide block, primary screen, cell-based, CHO-hERG, FluxOR thallium flux, dofetilide IC70. actives 0.51% (n = 310,000). Voltage-gated inwardly rectifying potassium channel KCNH2 (Homo sapiens), Q12809. activation (rescue from dofetilide block), less the hit threshold, % at 10 µM. dofetilide IC70 present;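 active means activation above the mean of controls blocked by dofetilide plus 5 SD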;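 further: thallium influx through hERG after potassium depolarization seen as dye fluorescence rise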
KCNK9 inh = KCNK9 potassium channel inhibitors, primary screen, HEK293 cells, thallium flux; AID 488922, 2010; Potassium channel subfamily K member 9 (Homo sapiens), Q9NPC2; FluxOR thallium flux fluorescence; active compounds read low; B-score at 10 µM; actives 1.2% (n = 310,000);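 active means ratio B-score over 3 SD below the library mean, with starting fluorescence within 5 SD of its mean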;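 further: negative B-score means less thallium flux so channel inhibition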
KCNQ1 pot = potentiators or activators of KCNQ1 channel, primary screen, cell-based, thallium flux, high-throughput. AID 2648, 2010. B-score at 10 µM. actives 0.35% (n = 310,000). CHO-K1 KCNQ1, thallium flux FluxOR fluorescence; active compounds read high;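 active means fluorescence ratio B-score, a plate-corrected score, at least three library SD, with initial intensity B-score within 5 SD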
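Assay system: CHO-K1 cells stably expressing KCNQ1; Medium: assay buffer with matched DMSO; Also added: K+/Tl+ depolarizing stimulus; Dosing: single dose; Timing: dye 90 min, compound 20 min, room temperature; Measured by: kinetic FluxOR thallium fluorescence, 10-s 1-Hz baseline, 110-s post-stimulus read; Read-out: peak-minus-minimum fluorescence over initial fluorescence, negative-control normalized, B-scored.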
Kir21 block = inhibitors of mouse Kir2.1 inward-rectifier potassium channel; Inward rectifier potassium channel 2 (Mus musculus), P35561; HEK293-Kir2.1, FluxOR thallium flux fluorescence; active compounds read low; B-score at 10 µM; actives 0.85% (n = 310,000); AID 1672, 2009;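 active means fluorescence ratio B-score at or below minus 3 SD of library scores, with starting-brightness B-score within 2 SD, cut at about -4.2 in these data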;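 further: channel flux triggered by added potassium and thallium sulfate stimulus; B-score of peak minus minimum fluorescence over baseline after thallium stimulus; more negative B-score means stronger Kir2.1 block with less thallium influx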
KCNK3 block = human KCNK3 channel inhibitors, primary screen, CHO cells, FluxOR thallium flux, B-score; Potassium channel subfamily K member 3 (Homo sapiens), O14649; FluxOR fluorescence; active compounds read low; B-score at 10 µM; actives 0.84% (n = 340,000); AID 602410, 2012;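 active means B-score under library mean minus 4 SD, starting fluorescence ratio at most library mean plus 5 SD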;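 further: more negative B-score means stronger inhibition of thallium flux through KCNK3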
KCNQ1 block val = KCNQ1 potassium channel inhibitors, confirmation, cell-based, Tl flux, duplicate | KCNQ1 cell line, FluxOR thallium flux fluorescence | shares compounds with KCNQ1 block | AID 588353, 2011 | inhibition, % at 10 µM | actives 93% (n = 1,600);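 active means primary screen active, with duplicate mean exceeding buffer control mean plus 3 SD of buffer wells, cut at about 28% in these data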;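 further: 0% = buffer control ratio and 100% = XE991 inhibitor control ratio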
CHO Tl flux = thallium flux effects in parental CHO cells, counter-screen for KCNQ1 inhibitor project, cell-based, Tl flux. shares compounds with KCNQ1 block. parental CHO-K1, FluxOR thallium flux fluorescence ratio; active compounds read low; zero means no signal rise above baseline. fluorescence ratio (Tl flux) at 10 µM. actives 21% (n = 1,600);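 active means mean of duplicate thallium-flux fluorescence ratios in parental host cells more than 5 SD below the buffer control mean, cut at about 0.38 in these data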;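 further: ratio is peak minus minimum fluorescence divided by baseline fluorescence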
KCNQ2 spec = KCNQ2 channel inhibition, selectivity assay for KCNQ1 inhibitor project, cell-based. shares compounds with KCNQ1 block. KCNQ2 cells, FluxOR thallium flux fluorescence. inhibition, % at 10 µM. actives 71% (n = 1,600). AID 651746, 2012;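 active means mean percent inhibition of the KCNQ2 thallium signal more than 5 SD above the buffer-only control wells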;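 further: KCNQ2 expressed in CHO cells; 0% = buffer control wells and 100% = XE-991 inhibitor control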
KCNQ1 KCNE1 spec = KCNQ1/KCNE1 channel inhibition, selectivity assay for KCNQ1 inhibitor project, CHO-K1 cells, thallium flux, FluxOR; shares compounds with KCNQ1 block; FluxOR thallium flux fluorescence; inhibition, % at 10 µM; actives 77% (n = 1,600); AID 652147, 2013;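 active means mean percent inhibition of duplicate wells above the buffer-only control mean plus 3 SD of those controls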;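 further: 0% = buffer only wells and 100% = XE-991 inhibitor control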
KCNK9 block conf = KCNK9 potassium channel inhibitors, confirmation, HEK293 cells, thallium flux, duplicate; actives 43% (n = 4,900); FluxOR thallium flux fluorescence; shares compounds with KCNK9 inh; AID 492992, 2010; inhibition, % at 10 µM;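 active means thallium signal inhibited by more than 5 SD of the compound-free buffer control wells, on both duplicate plates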;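 further: 0% = assay buffer control wells without compound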
Kir21 sel = mouse Kir2.1 channel inhibition, confirmation, selectivity assay for KCNK9 modulator project, cell-based, HEK293, thallium flux; inhibition, % at 10 µM; Kir2.1 cells, FluxOR thallium flux fluorescence; actives 4% (n = 4,900); shares compounds with KCNK9 inh; AID 492993, 2010;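 active means thallium signal drop more than 5 SD beyond the mean of the no-compound control wells, seen in both duplicate plates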;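 further: signal is fluorescence rise after thallium addition divided by baseline fluorescence; plate controls were assay buffer only for no effect and full block by chlorpromazine control for full effect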
KCNK9 uninduced = thallium flux in non-induced HEK293 cells, confirmation, counter-screen for KCNK9 inhibitor project, cell-based, second counter screen, non-induced KCNK9-HEK293; shares compounds with KCNK9 inh; FluxOR thallium flux; inhibition, % at 10 µM; actives 40% (n = 4,900); AID 492997, 2010;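 active means thallium signal drop beyond 5 SD of the untreated control mean, on both duplicate plates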;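 further: plate controls were buffer only IC0 wells for no effect and SID17386958 at its maximal inhibitory level for full effect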
KCNK3 confirm = retest of human KCNK3 channel inhibitors, confirmation, CHO cells, FluxOR thallium flux, triplicate. shares compounds with KCNK3 block. FluxOR fluorescence; 0% buffer, 100% carvedilol maximal block. ratio percent of control, % at 10 µM. actives 99% (n = 2,400). AID 651638, 2012;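 active means ratio percent of control, averaged over triplicates, above buffer control mean plus 5 SD, cut at about 64% in these data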;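 further: ratio is the fluorescence rise from min to max over baseline after thallium stimulus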
KCNK3 noninduced = thallium flux inhibition in non-induced cells, primary screen, counter-screen for KCNK3 inhibitor project, cell-based, non-induced KCNK3 line, FluxOR thallium, triplicate. shares compounds with KCNK3 block. non-induced KCNK3 parental cells; active compounds read low. thallium flux ratio (lower = more inhibition) at 10 µM. actives 40% (n = 2,400);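 active means thallium flux ratio, averaged over three wells, more than 5 SD below the buffer control mean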;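 further: host cells are CHO cells without KCNK3 induction; ratio is peak minus trough fluorescence over baseline then normalized to buffer controls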
The depositor's hits bear a star; i = inactive; . = no result given; + = active, no number.

SMILES	KCNQ1 block	hERG protect	KCNK9 inh	KCNQ1 pot	Kir21 block	KCNK3 block	KCNQ1 block val	CHO Tl flux	KCNQ2 spec	KCNQ1 KCNE1 spec	KCNK3 confirm	KCNK3 noninduced	others
Clc1ccc(Cn2c(-c3cccnc3Cl)nc3ccccc32)c(Cl)c1	i	-17	i	i	0.78	i	.	.	.	.	.	.
COc1cccc(OC)c1C(=O)OCc1c(-c2ccccc2)ncc2ccccc12	.	.	.	.	.	i	.	.	.	.	.	.
COc1ccc(-c2csc3ncnc(N4CCN(c5ccccc5)CC4)c23)cc1	15*	-13	-6.7*	i	0.13	i	134*	0.37*	132%*	+	106*	0.13*
O=C(NC1CCCC1)c1cc(-c2ccc(Cl)cc2Cl)on1	i	-6	i	i	-0.44	i	.	.	.	.	.	.
NC(=O)C1CCN(C(=O)c2ccc3c(=O)n(Cc4ccco4)c(SCc4ccc([N+](=O)[O-])cc4)nc3c2)CC1	i	-8	i	i	-0.46	i	.	.	.	.	.	.
N#Cc1c(N2CCN(C(=O)c3ccccc3Cl)CC2)nc(-c2ccccc2)c2c1CCCC2	8*	-11	i	i	2.1	i	92*	0.34*	102%*	117%*	.	.	KCNK9 block conf=i;Kir21 sel=i;KCNK9 uninduced=i
CCOc1cccc(C(=O)NC(=S)Nc2ccc3c(c2)OCCO3)c1	i	-6	i	i	0.22	i	.	.	.	.	.	.	KCNK9 block conf=i;Kir21 sel=i;KCNK9 uninduced=i
Cc1c(C(=O)Nc2cccc(Cl)c2)c2ccccn2c1CCc1ccncc1	9*	-11	i	i	-1.9	-10*	159*	0.36*	123%*	+	134*	0.12*
